Assay results as given in BindingDB's records for doi:10.1021/jm300238h (Sanford-Burnham Medical Research Institute, 2012).

Molecular target: Protease (Human immunodeficiency virus 1, UniProt Q9YQ12)
Assay: Inhibition of wild type HIV1 protease by FRET assay
In short: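 Recombinant HIV-1 protease Q7K, desalted into 20 mM sodium acetate pH 5, apparent concentration ~50 nM (UV 280 nm). Inhibitors in DMSO, 12 concentrations, added with protease to buffer pH 4.7 (0.1 M NaOAc, 1 M NaCl, 1 mM EDTA, 1 mM DTT, 2% DMSO, 1 mg/mL BSA). Cleavage started by injecting EDANS/DABCYL peptide substrate. Ki from initial velocities fitted to the Morrison equation.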

Chain of Protease (Q9YQ12 whole entry): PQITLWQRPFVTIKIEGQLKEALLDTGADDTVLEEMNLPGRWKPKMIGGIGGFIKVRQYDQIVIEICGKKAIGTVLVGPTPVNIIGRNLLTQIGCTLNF

`COc1ccc(S(=O)(=O)N(CC(C)C)C[C@@H](O)[C@H](Cc2ccccc2)NC(=O)[C@@H]2CN(c3cccc(C(C)=O)c3)C(=O)O2)cc1` [(5S)-3-(3-Acetylphenyl)-N-[(1S,2R)-1-benzyl-2-hydroxy-3-[isobutyl[(4-methoxyphenyl)sulfonyl]amino]propyl]-2-oxooxazolidine-5-carboxamide] gave a Ki of 1 pM.
